Measured values as given in ChEMBL document CHEMBL1121813, “Dihydrochalcone sweeteners. A study of the atypical temporal phenomena” (1981).

What was measured:
Type in all cases: functional
Homo sapiens [1] = species on record: Homo sapiens; assay: Experimentally determined perceived intensity of compound at a concentration of 1000 ppm (mean value)
Summary of the method: (§1)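 Trained human sensory panel of judges tasted aqueous solutions of the compound. Samples had to be ≥95 weight % pure (HPLC, proton titration, Karl Fischer), non-mutagenic in five Salmonella typhimurium strains with and without microsomal activation, and non-toxic in a single-oral-dose mouse test. Perceived intensity (Ip) was read from time–intensity curves at 4- or 6-s intervals and averaged. Outliers at the 95% level were rejected by t-value. Values reported as mean (2Sm).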

Homo sapiens [2] = species on record: Homo sapiens; assay: Number of taste judgments per compound
Homo sapiens [3] = species on record: Homo sapiens; assay: Percentage of judgments reporting an aftertaste at a concentration of 1000 ppm and character thereof
Summary of the method: (§2)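 Trained judges tasted aqueous solutions of the compounds, which had to be ≥95 weight percent pure and to have passed mutagenicity and single oral dose toxicity screening. The value is the percentage of panel judgments reporting an aftertaste. Where given, its character is recorded as sweet, bitter or bitter-sweet.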

Homo sapiens [4] = species on record: Homo sapiens; assay: Experimentally determined perceived intensity of compound at a concentration of 2000 ppm (mean value); summary of the method: as §1
Homo sapiens [5] = species on record: Homo sapiens; assay: Percentage of judgments reporting an aftertaste at a concentration of 2000 ppm and character thereof; summary of the method: as §2
Homo sapiens [6] = species on record: Homo sapiens; assay: Intensity calculated on a weight basis relative to an 85500 ppm sucrose solution at a concentration of 1011 ppm (mean value)
Summary of the method: (§3)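 Trained human panel tasted aqueous solutions of purity-checked (≥95 weight percent) compounds cleared for mutagenicity and mouse oral toxicity. Weight-basis intensity I_w = perceived intensity × (85500 ppm sucrose / compound concentration in ppm). The mean is reported with 2S_m limits; data deviating excessively at 95% confidence were rejected by the t-value method.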

Homo sapiens [7] = species on record: Homo sapiens; assay: Bitter character at a concentration of 1011 ppm (mean value)
Summary of the method: (§4)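 Trained human panel tasted aqueous solutions. Each judge reported whether there was an aftertaste and its character (sweet, bitter or bitter-sweet). The value is the percentage of judgments reporting a bitter aftertaste.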

Homo sapiens [8] = species on record: Homo sapiens; assay: Other taste character at a concentration of 1011 ppm (mean value)
Summary of the method: (§5)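 Trained human panel tasted aqueous solutions of each compound. Aftertaste is scored as the percentage of judgments reporting one, with its character coded sweet (s), bitter (b) or bitter-sweet (bs).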

Homo sapiens [9] = species on record: Homo sapiens; assay: Experimentally determined perceived intensity of compound at a concentration of 1011 ppm (mean value); summary of the method: as §1
Homo sapiens [10] = species on record: Homo sapiens; assay: Sweet / Bitter character at a concentration of 1011 ppm (mean value)
Homo sapiens [11] = species on record: Homo sapiens; assay: Percentage of judgments reporting an aftertaste at a concentration of 1011 ppm and character thereof; Bitter-sweet; summary of the method: as §2
Homo sapiens [12] = species on record: Homo sapiens; assay: Intensity calculated on a molar basis relative to a 0.25 M sucrose solution at a concentration of 1011 ppm (mean value)
Summary of the method: (§6)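 Trained human judges tasted aqueous solutions of the test compound; compounds were first required to be ≥95 weight percent pure and free of mutagenicity (five Salmonella typhimurium strains, ± microsomal activation) and of single oral dose mouse toxicity. Molar intensity I_m = perceived intensity × (0.25 M sucrose / compound molar concentration). The mean is reported with 2S_m limits; outliers were rejected at 95% confidence by t-value.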

Homo sapiens [13] = species on record: Homo sapiens; assay: Sour character at a concentration of 1011 ppm (mean value)
Homo sapiens [14] = species on record: Homo sapiens; assay: Salty character at a concentration of 1011 ppm (mean value)
Homo sapiens [15] = species on record: Homo sapiens; assay: Sweet character at a concentration of 1011 ppm (mean value)
Homo sapiens [16] = species on record: Homo sapiens; assay: Sweet character at a concentration of 720 ppm (mean value)
Homo sapiens [17] = species on record: Homo sapiens; assay: Experimentally determined perceived intensity of compound at a concentration of 720 ppm (mean value); summary of the method: as §1
Homo sapiens [18] = species on record: Homo sapiens; assay: Percentage of judgments reporting an aftertaste at a concentration of 720 ppm and character thereof
Homo sapiens [19] = species on record: Homo sapiens; assay: Intensity calculated on a weight basis relative to an 85500 ppm sucrose solution at a concentration of 720 ppm (mean value); summary of the method: as §3
Homo sapiens [20] = species on record: Homo sapiens; assay: Bitter character at a concentration of 720 ppm (mean value); summary of the method: as §4
Homo sapiens [21] = species on record: Homo sapiens; assay: Intensity calculated on a molar basis relative to a 0.25 M sucrose solution at a concentration of 720 ppm (mean value); summary of the method: as §6
Homo sapiens [22] = species on record: Homo sapiens; assay: Sour character at a concentration of 720 ppm (mean value)
Homo sapiens [23] = species on record: Homo sapiens; assay: Sweet / Bitter character at a concentration of 720 ppm (mean value); 50/50
Homo sapiens [24] = species on record: Homo sapiens; assay: Salty character at a concentration of 720 ppm (mean value)
Homo sapiens [25] = species on record: Homo sapiens; assay: Other taste character at a concentration of 720 ppm (mean value)
Summary of the method: (§7)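 Trained human sensory panel (Swartz method) tasted dilute aqueous solutions of the compounds, which had to be ≥95 weight percent pure and free of mutagenicity and toxicity. Taste character is reported as the mean value with 2S_m limits. Data deviating excessively at the 95% confidence level were rejected by the t-value method.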

Homo sapiens [26] = species on record: Homo sapiens; assay: Intensity calculated on a weight basis relative to an 85500 ppm sucrose solution at a concentration of 2000 ppm (mean value); summary of the method: as §3
Homo sapiens [27] = species on record: Homo sapiens; assay: Bitter character at a concentration of 2000 ppm (mean value); summary of the method: as §4
Homo sapiens [28] = species on record: Homo sapiens; assay: Other taste character at a concentration of 2000 ppm (mean value); summary of the method: as §5
Homo sapiens [29] = species on record: Homo sapiens; assay: Sweet / Bitter character at a concentration of 2000 ppm (mean value)
Homo sapiens [30] = species on record: Homo sapiens; assay: Percentage of judgments reporting an aftertaste at a concentration of 2000 ppm; summary of the method: as §2
Homo sapiens [31] = species on record: Homo sapiens; assay: Sweet character at a concentration of 2000 ppm (mean value); summary of the method: as §7
Homo sapiens [32] = species on record: Homo sapiens; assay: Intensity calculated on a molar basis relative to a 0.25 M sucrose solution at a concentration of 2000 ppm (mean value); summary of the method: as §6
Homo sapiens [33] = species on record: Homo sapiens; assay: Salty character at a concentration of 2000 ppm (mean value); summary of the method: as §7
Homo sapiens [34] = species on record: Homo sapiens; assay: Sour character at a concentration of 2000 ppm (mean value); summary of the method: as §7
Homo sapiens [35] = species on record: Homo sapiens; assay: Intensity calculated on a weight basis relative to an 85500 ppm sucrose solution at a concentration of 249 ppm (mean value); summary of the method: as §3
Homo sapiens [36] = species on record: Homo sapiens; assay: Sour character at a concentration of 249 ppm (mean value)
Homo sapiens [37] = species on record: Homo sapiens; assay: Bitter character at a concentration of 249 ppm (mean value); summary of the method: as §4
Homo sapiens [38] = species on record: Homo sapiens; assay: Experimentally determined perceived intensity of compound at a concentration of 249 ppm (mean value); summary of the method: as §1
Homo sapiens [39] = species on record: Homo sapiens; assay: Sweet / Bitter character at a concentration of 249 ppm (mean value); 97/3
Homo sapiens [40] = species on record: Homo sapiens; assay: Sweet character at a concentration of 249 ppm (mean value)
Homo sapiens [41] = species on record: Homo sapiens; assay: Intensity calculated on a molar basis relative to a 0.25 M sucrose solution at a concentration of 249 ppm (mean value); summary of the method: as §6
Homo sapiens [42] = species on record: Homo sapiens; assay: Other taste character at a concentration of 249 ppm (mean value); summary of the method: as §7
Homo sapiens [43] = species on record: Homo sapiens; assay: Salty character at a concentration of 249 ppm (mean value)
Homo sapiens [44] = species on record: Homo sapiens; assay: Percentage of judgments reporting an aftertaste at a concentration of 249 ppm and character thereof; summary of the method: as §2

`COc1ccc(CNC(=O)c2c(O)cc(O)cc2O)cc1O` gave an IP (Homo sapiens [1]) of 0, a Judgments (Homo sapiens [2]) of 1 and a Judgments (Homo sapiens [3]) of 0.
`CNc1ccc(CCC(=O)c2c(O)cc(OCC(=O)[O-])cc2O)cc1O.[Na+]` gave an IP (Homo sapiens [4]) of 0, a Judgments (Homo sapiens [2]) of 1 and a Judgments (Homo sapiens [5]) of 0.
For `COc1ccc(CCc2noc3cc(OCCCS(=O)(=O)[O-])cc(O)c23)cc1O.[K+]`, the IW (Homo sapiens [6]) was 41, the Taste character (Homo sapiens [7]) was 38 and the Taste character (Homo sapiens [8]) was 21. The IP (Homo sapiens [9]) was 0.49, the Taste character (Homo sapiens [10]) was 52 and the Judgments (Homo sapiens [2]) was 12. It also gave a Judgments (Homo sapiens [11]) of 100, an IM (Homo sapiens [12]) of 56 and a Taste character (Homo sapiens [13]) of 0. The Taste character (Homo sapiens [14]) was 0 and the Taste character (Homo sapiens [15]) was 41.
`COc1ccc(CNC(=O)c2c(O)cc(OCC(=O)[O-])cc2O)cc1O.[Na+]` gave an IP (Homo sapiens [4]) of 0, a Judgments (Homo sapiens [2]) of 1 and a Judgments (Homo sapiens [5]) of 0.
`COc1ccc(CCC(=O)c2c(O)cc(OCCCN)cc2O)cc1O` gave a Taste character (Homo sapiens [16]) of 50, an IP (Homo sapiens [17]) of 1.5 and a Judgments (Homo sapiens [18]) of 100. For the same compound, the IW (Homo sapiens [19]) was 180, the Taste character (Homo sapiens [20]) was 50 and the IM (Homo sapiens [21]) was 190. The Taste character (Homo sapiens [22]) was 0, the Judgments (Homo sapiens [2]) was 1 and the Taste character (Homo sapiens [23]) was 50. For the same compound, the Taste character (Homo sapiens [24]) was 0 and the Taste character (Homo sapiens [25]) was 0.
Compound `COc1ccc(C2OC[C@@H]3OC(O)[C@@H](O)[C@H](O)[C@H]3O2)cc1O` (stereo partly specified) has an IW (Homo sapiens [26]) of 10, a Taste character (Homo sapiens [27]) of 100 and a Taste character (Homo sapiens [28]) of 0. The IP (Homo sapiens [4]) was 0.3, the Taste character (Homo sapiens [29]) was 0 and the Judgments (Homo sapiens [2]) was 1. The Judgments (Homo sapiens [30]) was 0, the Taste character (Homo sapiens [31]) was 0 and the IM (Homo sapiens [32]) was 10. It also gave a Taste character (Homo sapiens [33]) of 0 and a Taste character (Homo sapiens [34]) of 0.
`COc1ccc(CCC(=O)c2c(O)cc(OC(CC(O)CO)C(=O)[O-])cc2O)cc1O.[Na+]` (stereo unspecified) showed an IP (Homo sapiens [4]) of 0, a Judgments (Homo sapiens [2]) of 1 and a Judgments (Homo sapiens [5]) of 0.
`COc1ccc(CCC(=O)c2c(O)cc(OCC(=O)CC(=O)[O-])cc2O)cc1O.[Na+]` gave an IW (Homo sapiens [35]) of 310, a Taste character (Homo sapiens [36]) of 0 and a Taste character (Homo sapiens [37]) of 3. The IP (Homo sapiens [38]) was 0.89, the Taste character (Homo sapiens [39]) was 97 and the Judgments (Homo sapiens [2]) was 24. It also gave a Taste character (Homo sapiens [40]) of 85, an IM (Homo sapiens [41]) of 380 and a Taste character (Homo sapiens [42]) of 12. It also gave a Taste character (Homo sapiens [43]) of 0 and a Judgments (Homo sapiens [44]) of 100.
